TLR4 MyD88 comp: TLR4-MyD88 interaction inhibition in cells; O00206+Q99836; HeLa CL3-4 TLR4/MyD88 BLA complementation, FRET ratio; inhibition, % at 8.4 µM; 0.18% of 200,000 active; AID 861; in the data active means inhibition above about 25%
NOD2 RIPK2 PPI: inhibitors of human NOD2-RIPK2 interaction | O43353 | CHO BLA complementation NOD2-RIPK2, CCF4 ratio | inhibition, % at 4.98 µM | 0.38% of 360,000 active | AID 624267; in the data active means inhibition above about 21%
MC4R barr agon: agonists of human melanocortin 4 receptor (MC4R) beta-arrestin | P32245 | U2OS MC4R beta-arrestin complementation, luminescence; percent of melanotan II response, DMSO zero | activation, % at 8.9 µM | 0.98% of 360,000 active | AID 540308;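 active means activation above a per-plate cutoff, the mean activation of sample wells on that plate plus 3 SD, cut at about 8% in these data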
TLR9-MyD88 inh: blocks human TLR9 binding to MyD88; Q9NR96+Q99836; inhibition, % at 4.98 µM; 0.21% of 340,000 active; AID 504734; CHO BLA complementation TLR9-MyD88, CCF4 FRET ratio;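 active means inhibition above the mean over all tested compounds plus 3 SD, cut at about 21% in these data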
beta cell repl: MIN6 beta-cell proliferation induction. AID 2380. proliferation, % at 10 µM. MIN6 cells proliferation, ATPlite luminescence, 48 h; cells starved in 0.2% serum; 100% = growth in 10% serum. 0.29% of 330,000 active;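 active means compounds whose signal lies at least 3.5 SD above the mean of all wells on their plate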
MC4R antag cAMP: human MC4R antagonism in cAMP assay; AID 540295; P32245; MC4R-expressing cells, MTII-stimulated cAMP, LANCE TR-FRET; 0.48% of 360,000 active; inhibition, % at 6.5 µM;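 active means inhibition above its plate's cutoff, the mean of tested wells on that plate plus 3 SD, cut at about 29% in these data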
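System: U2OS-MC4R stable cell line; Technique: Eu-cAMP/anti-cAMP TR-FRET, emission 671 nm; Repeats: single well per compound; Also added: Melanotan II; Dosing: one concentration, 6.5 µM nominal; Schedule: 30-min compound, 1-h challenge, 1-h detection, room temperature.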
MC4R barr conf: human MC4R beta-arrestin agonism confirmation. U2OS MC4R beta-arrestin recruitment, luminescence; scaled DMSO 0%, Melanotan II 100%. 31% of 2,400 active. shares compounds with MC4R barr agon. activation, % at 8.9 µM;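 active means mean activation across replicates above the hit cutoff set in the earlier primary screen, cut at about 8% in these data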
MOR DOR agonist: OPRM1-OPRD1 heterodimer agonism counter-screen. shares compounds with MC4R barr agon. U2OS PathHunter beta-arrestin, beta-gal luminescence; percent of deltorphin B response, DMSO zero. activation, % at 9.2 µM. 5.8% of 2,400 active. AID 602194;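 active means mean activation across replicates exceeds the hit threshold derived in the earlier primary screen, cut at about 18% in these data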
Target sequence (P35372 whole entry, looked up): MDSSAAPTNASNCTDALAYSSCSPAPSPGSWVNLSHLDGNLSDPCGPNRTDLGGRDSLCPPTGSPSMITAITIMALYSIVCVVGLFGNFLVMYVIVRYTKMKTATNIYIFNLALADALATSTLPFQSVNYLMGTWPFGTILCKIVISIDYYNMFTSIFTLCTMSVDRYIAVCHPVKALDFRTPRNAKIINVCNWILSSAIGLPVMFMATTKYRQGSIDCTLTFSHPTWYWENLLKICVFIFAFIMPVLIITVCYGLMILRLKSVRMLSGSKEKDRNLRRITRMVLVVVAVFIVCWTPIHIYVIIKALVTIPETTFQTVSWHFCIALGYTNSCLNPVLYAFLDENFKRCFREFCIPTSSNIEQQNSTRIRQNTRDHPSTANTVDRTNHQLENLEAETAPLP
Target sequence (P41143 whole entry, looked up): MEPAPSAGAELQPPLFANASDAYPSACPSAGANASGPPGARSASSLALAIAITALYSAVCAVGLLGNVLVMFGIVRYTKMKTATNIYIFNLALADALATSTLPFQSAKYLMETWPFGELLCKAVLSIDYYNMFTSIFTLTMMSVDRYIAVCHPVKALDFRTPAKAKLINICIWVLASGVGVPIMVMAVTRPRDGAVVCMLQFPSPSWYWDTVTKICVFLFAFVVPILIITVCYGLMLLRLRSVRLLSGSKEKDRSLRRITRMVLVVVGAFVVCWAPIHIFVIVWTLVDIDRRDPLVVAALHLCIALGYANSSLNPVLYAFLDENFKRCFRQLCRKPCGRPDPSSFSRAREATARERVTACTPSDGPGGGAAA
Each line names hits and unclear results; the compound was inactive in the other large screens (follow-up assays come after a bar, where shown). A selection: hits, their analogues and other compounds. The true share with any hit is near 2.1%.

CC(=O)Nc1cc(-c2ccc(N)nc2)cn2c(-c3cccc(C(F)(F)F)c3)cnc12	MC4R barr agon 19 (no result: TLR4 MyD88 comp, TLR9-MyD88 inh, beta cell repl) | MC4R barr conf 9.8 | MOR DOR agonist inactive
CCOC(=O)c1[nH]c(C)c(C(=O)OCc2ccccc2F)c1C	MC4R barr agon 25.8 (no result: TLR4 MyD88 comp) | MC4R barr conf inactive | MOR DOR agonist inactive
Clc1ccc(Cl)c(-c2nn3c(COc4ccccc4)nnc3s2)c1	MC4R barr agon 17 | MC4R barr conf 11 | MOR DOR agonist inactive
Cc1cc(-c2nnc3n2N=C(c2ccccc2Br)CS3)n[nH]1	none (no result: TLR4 MyD88 comp)
O=c1[nH]c(-c2ccc(-c3cccc(Cl)c3)o2)nc2ccccc12	MC4R barr agon 12.6 (no result: TLR4 MyD88 comp) | MC4R barr conf inactive | MOR DOR agonist inactive
COc1ccc(C2=CSC3=NCCN23)cc1Br	none (no result: TLR4 MyD88 comp, TLR9-MyD88 inh)
O=C(N/N=C/c1ccc(OCc2ccc(F)cc2)cc1)c1ccccc1	none
O=C(COc1ccc2c(c1)OCO2)Nc1ccc2c(c1)oc1ccccc12	MC4R barr agon 22 | MC4R barr conf 21 | MOR DOR agonist inactive
C/C(=N/NC(=O)c1cccs1)c1ccc(NC(=O)COc2ccc(Cl)cc2)cc1	MC4R barr agon 12 | MC4R barr conf 13 | MOR DOR agonist inactive
C=CCN(CC=C)C(=S)NC(=O)/C=C/c1ccccc1	none
Cc1ccccc1S(=O)(=O)NC(=O)C1(C)CCN1C(=O)c1cccc(F)c1 (configuration not stated)	none (no result: TLR4 MyD88 comp, TLR9-MyD88 inh, beta cell repl)
COc1ccc(NC(=O)c2oc3ccccc3c2C)c(OC)c1	MC4R barr agon 14 | MC4R barr conf inactive | MOR DOR agonist inactive
O=C(Nc1ccccc1)N1N=C(c2cccs2)CC1c1cccs1 (configuration not stated)	none
O=C(OCCn1c(=S)sc2ccccc21)c1ccccc1	none (no result: TLR4 MyD88 comp, beta cell repl)
COc1ccc(C2C=C(C)Nc3ncnn32)cc1 (configuration not stated)	none (no result: TLR4 MyD88 comp)
Cc1ccccc1N1CCN(S(=O)(=O)c2nnc(NC(=O)c3ccco3)s2)CC1	none (no result: TLR4 MyD88 comp)
Clc1ccc(C2=Nn3c(nnc3-c3cc(-c4ccccc4)n[nH]3)SC2)cc1	MC4R barr agon 40.7 | MC4R barr conf 22.7 | MOR DOR agonist inactive
C=C(C)CNC(=S)NNC(=O)CCn1c2ccc(Cl)cc2c2cc(Cl)ccc21	MC4R barr agon 11 | MC4R barr conf inactive | MOR DOR agonist inactive
Cc1cc(C)n2c(=O)c3ccc(Cl)cc3nc2c1C#N	none
C/C(N)=C(/C#N)C(=O)COC(=O)c1ccc(NC(N)=O)cc1	none (no result: TLR4 MyD88 comp)
COc1ccc(Cc2nn3c(-c4cc(OC)c(OC)c(OC)c4)nnc3s2)cc1	none
CCc1ccc(CNC(=O)C2CCCN(c3nnc(C)c4c(C)n(-c5ccccc5)nc34)C2)cc1 (configuration not stated)	MC4R barr agon 19 (no result: TLR4 MyD88 comp) | MC4R barr conf inactive | MOR DOR agonist inactive
COc1ccc(/C=N/Nc2cc(C)nc3ccccc23)cc1	none (no result: TLR4 MyD88 comp)
COc1ccccc1C(=O)N1CCN(C(=O)[C@H]2O[C@@H](n3ccc(=O)[nH]c3=O)[C@H](O)[C@@H]2O)CC1	none (no result: TLR4 MyD88 comp, MC4R barr agon, TLR9-MyD88 inh, beta cell repl, MC4R antag cAMP)
N#Cc1c(C(F)(F)F)cc(-c2cccs2)nc1SCc1ccc(Cl)nc1	MC4R barr agon 15.9 | MC4R barr conf inactive | MOR DOR agonist inactive
CCOc1ccc(NC(=O)[C@H](Cc2ccccc2)NC(=O)C2CCNCC2)cc1	none (no result: TLR4 MyD88 comp)
CCCCC(CC)Cn1c(N)c(C#N)c2nc3ccccc3nc21 (configuration not stated)	MC4R barr agon 17 | MC4R barr conf 19 | MOR DOR agonist inactive
CCOc1ccc(N/C=C/C(=O)c2ccccc2)c([N+](=O)[O-])c1	MC4R barr agon 27.1 | MC4R barr conf inactive | MOR DOR agonist inactive
COc1ccc(-c2oc3ccc(N4CCOCC4)cc3c2C#CCO)cc1	none (no result: TLR4 MyD88 comp)
CC(=O)Nc1cccc(-c2cc(NC(C)=O)c3ncc(-c4cccc(C(F)(F)F)c4)n3c2)c1	none (no result: TLR4 MyD88 comp, TLR9-MyD88 inh, beta cell repl)
C=CCN(CC=C)S(=O)(=O)c1ccc(NC(=S)NC(=O)/C=C/c2ccccc2)cc1	MC4R barr agon 19 | MC4R barr conf inactive | MOR DOR agonist inactive
COc1ccc(Cn2c(=S)[nH]c3ccccc3c2=O)cc1	MC4R barr agon 11 (no result: TLR4 MyD88 comp) | MC4R barr conf inactive | MOR DOR agonist inactive
CC(=O)OCC(=O)C1CCC2C3CC=C4CC(O)CCC4(C)C3CCC12C (configuration not stated)	none (no result: TLR4 MyD88 comp)
CCOc1cc(C(=S)N2CCOCC2)ccc1OC(=O)/C=C/c1ccc(OC)c(OC)c1	MC4R barr agon 11.5 | MC4R barr conf inactive | MOR DOR agonist inactive
Cc1ccc(Sc2nnc(-c3ccccc3)cc2C#N)cc1	MC4R barr agon 13.0 | MC4R barr conf inactive | MOR DOR agonist inactive
COc1ccccc1C(CCNCc1ccc(N(C)C)cc1)c1ccc(OC(C)C)cc1 (configuration not stated)	MC4R barr agon 13 (no result: TLR4 MyD88 comp) | MC4R barr conf inactive | MOR DOR agonist 29
Cc1ccc(NC(=O)C(OC(=O)c2cnc(C)cn2)c2ccccc2)c([N+](=O)[O-])c1 (configuration not stated)	none (no result: TLR4 MyD88 comp)
O=C1[C@@H]2Cc3c([nH]c4ccccc34)C(c3cccc([N+](=O)[O-])c3)N2C(=O)CN1C1CCN(Cc2ccccc2)CC1 (some centres not stated)	none (no result: TLR4 MyD88 comp)
CCOC(=O)c1[nH]c(C)c(C(=O)OCCOc2cccc(C)c2)c1C	MC4R barr agon 12.3 | MC4R barr conf 8.5 | MOR DOR agonist inactive
Cc1ccc(Cn2ccc(NC(=O)c3noc4c3CCc3ccccc3-4)n2)cc1	none
C/C(=N/OCO/N=C(\C)c1ccccc1F)c1ccccc1F	MC4R barr agon 9.6 | MC4R barr conf inactive | MOR DOR agonist inactive
C/C(=N/NS(=O)(=O)c1ccc(CC(C)C)cc1)c1ccncc1	none (no result: TLR4 MyD88 comp)
Cc1ccnc(Nc2nc(-c3ccc(O)cc3O)cs2)c1	MC4R barr agon 17.7 (no result: TLR4 MyD88 comp) | MC4R barr conf 13.2 | MOR DOR agonist inactive
CC(=O)c1cccc(NS(=O)(=O)c2ccc(N/C=C\C(=O)c3ccc(C)cc3)cc2)c1	MC4R barr agon 30 | MC4R barr conf inactive | MOR DOR agonist inactive
CCC(C(=O)NC1CCCC1)n1nc(C)n2c(cc3occc32)c1=O (configuration not stated)	none (no result: TLR4 MyD88 comp)
Cc1ccc(Nc2nc(N)nc(CCl)n2)cc1	MC4R barr agon 13.6 (no result: TLR4 MyD88 comp, TLR9-MyD88 inh) | MC4R barr conf 16.9 | MOR DOR agonist 18.1
O=C(O)CCn1c(=S)n(CCC(=O)O)c2ccccc21	none (no result: TLR4 MyD88 comp)
CCC(=O)Nc1sc2c(c1C#N)CCCCC2	none
